From ChEMBL document CHEMBL4020742, “Design and optimization of purine derivatives as in vivo active PDE10A inhibitors” (Bioorg Med Chem, 2017) come the findings set out here.

In general, IC50 refers to the concentration at which inhibition is half-maximal. Broadly, the half-life is the time needed for the level to fall by half in the phase considered. The low end stands for rapid decline, the high end for slow decline.

Active and inactive are the calls of the source.

Series [1] deals with T1, cAMP and cAMP-inhibited cGMP 3',5'-cyclic phosphodiesterase 10A (Homo sapiens, UniProt Q9Y233). Briefly: Inhibition of recombinant human N-terminal GST-tagged PDE10A1 (2 to 789 residues) expressed in baculovirus infected Sf9 cells at 5 uM using fluorescein-labeled cAMP as substrate preincubated for 15 mins followed by substrate addition measured after 30 mins by IMAP fluorescence polarization assay relative to control. In short, it runs like this: (§1)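 Recombinant PDE4A1A, PDE2A1 or PDE10A1 was incubated with compound (1% DMSO, duplicate) for 15 min at RT. Fluorescein-cAMP was then added for 30 min at RT, and the reaction was stopped with IMAP binding reagent (1 h, dark). FP was read at Ex485/Em535. Inhibition was set against no-enzyme and DMSO controls. IC50 came from a four-parameter logistic fit; values are the mean of at least two measurements.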

In series [2] the target is T1, cAMP and cAMP-inhibited cGMP 3',5'-cyclic phosphodiesterase 10A. The experiment in a line: Inhibition of recombinant human N-terminal GST-tagged PDE10A1 (2 to 789 residues) expressed in baculovirus infected Sf9 cells using fluorescein-labeled cAMP as substrate preincubated for 15 mins followed by substrate addition measured after 30 mins by IMAP fluorescence polarization assay. The method, boiled down:
as §1
For orientation: In fluorescence polarisation assays a small probe gives low polarisation when free and higher when bound to something large.

A short description of series [3]: Half life in human liver microsomes at 1 uM preincubated for 5 mins followed by NADPH addition measured up to 30 mins by LC-MS/MS analysis. The series is classed as ADME, microsome. The method, boiled down: (§2)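 Liver microsomes (0.5 mg/mL) plus 1 µM compound were preincubated 5 min at 37 °C in 0.1 M phosphate buffer pH 7.4 containing EDTA and MgCl₂. NADPH started the reaction. Samples at 0, 5, 10 and 30 min were quenched with cold acetonitrile containing tinidazole internal standard and centrifuged. Parent remaining was quantified by LC/MS/MS.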

Series [4] can be described thus: Half life in mouse liver microsomes at 1 uM preincubated for 5 mins followed by NADPH addition measured up to 30 mins by LC-MS/MS analysis. The series is classed as ADME, microsome. The method, boiled down:
as §2

Series [5] has as its target T2, CYP3A4 (Homo sapiens, UniProt P08684). The experiment in a line: Inhibition of CYP3A4 in human microsomes at 10 uM using midazolam as substrate preincubated for 5 mins followed by NADPH addition measured 20 mins relative to control. The series is classed as ADME. The following applies: human microsomes, probe midazolam, read-out: TDI. The method, boiled down: (§3)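 Pooled human microsomes (0.2 mg/mL) in 100 mM phosphate pH 7.4 with a probe cocktail: midazolam 10 µM, dextromethorphan 10 µM, diclofenac 20 µM, phenacetin 100 µM, mephenytoin 100 µM. Test compound was 10 µM; organic solvent was under 1%. After 5 min preincubation at 37 °C, 1 mmol/L NADPH was added and the reaction ran 20 min, keeping substrate conversion below 20%. Metabolite formation was expressed relative to PBS control.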

For series [6], the target named is T2, CYP3A4. The experiment in a line: (§4) Time-dependent inhibition of CYP3A4 in human microsomes at 10 uM using midazolam as substrate preincubated for 5 mins followed by NADPH addition measured 20 mins relative to control. Type of series: ADME. The following applies: human microsomes, probe midazolam, read-out: TDI.
Series [7] concerns the target T3, CYP2D6 (Homo sapiens, UniProt P10635). The experiment in a line: Inhibition of CYP2D6 in human microsomes at 10 uM using dextromethorphan as substrate preincubated for 5 mins followed by NADPH addition measured 20 mins relative to control. Type of series: ADME. The conditions noted are these: human microsomes, probe dextromethorphan, read-out: TDI. The method, boiled down:
as §3

A further series deals with Cytochrome P450 2D6 (Homo sapiens, UniProt P10635). The experiment in a line: (§5) […] of CYP2D6 in human microsomes at 10 uM using dextromethorphan as substrate preincubated for 5 mins followed by NADPH addition measured 20 mins relative to control. Type of series: ADME. The following applies: microsomes, 20 min, 10 µM.
Series [8] deals with T4, CYP2C9 (Homo sapiens, UniProt P11712). Briefly: Inhibition of CYP2C9 in human microsomes at 10 uM using diclofenac as substrate preincubated for 5 mins followed by NADPH addition measured 20 mins relative to control. The series is classed as ADME. The following applies: human microsomes, probe diclofenac, read-out: TDI. The method, boiled down: as §3
Series [9] concerns the target T4, CYP2C9. The experiment in a line: (§6) […] of CYP2C9 in human microsomes at 10 uM using diclofenac as substrate preincubated for 5 mins followed by NADPH addition measured 20 mins relative to control. Type of series: ADME. The following applies: human microsomes, probe diclofenac, read-out: TDI.
The target of a further series is T5, CYP1A2 (Homo sapiens, UniProt P05177).
T5 sequence (P05177 whole entry): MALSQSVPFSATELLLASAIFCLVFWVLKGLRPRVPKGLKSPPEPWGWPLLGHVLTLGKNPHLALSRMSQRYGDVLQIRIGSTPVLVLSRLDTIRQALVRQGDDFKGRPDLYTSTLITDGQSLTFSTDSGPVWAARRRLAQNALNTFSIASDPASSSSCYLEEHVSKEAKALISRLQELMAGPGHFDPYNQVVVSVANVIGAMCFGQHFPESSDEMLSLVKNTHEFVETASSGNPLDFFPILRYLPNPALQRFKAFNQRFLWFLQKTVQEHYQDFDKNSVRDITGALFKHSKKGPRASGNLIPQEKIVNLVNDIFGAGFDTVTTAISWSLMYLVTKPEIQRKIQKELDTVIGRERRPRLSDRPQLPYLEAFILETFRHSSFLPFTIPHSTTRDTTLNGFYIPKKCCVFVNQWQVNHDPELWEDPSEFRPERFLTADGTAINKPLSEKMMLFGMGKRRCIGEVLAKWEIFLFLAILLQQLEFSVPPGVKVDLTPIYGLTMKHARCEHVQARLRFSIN
Briefly: Inhibition of CYP1A2 in human microsomes at 10 uM using phenacetin as substrate preincubated for 5 mins followed by NADPH addition measured 20 mins relative to control. Type of series: ADME. The following applies: probe phenacetin, read-out: TDI. In short, it runs like this: as §3

For the next series, the target named is T6, Cytochrome P450 1A2 (Homo sapiens, UniProt P05177).
T6 sequence (P05177 whole entry): T5 sequence (P05177 whole entry)
The experiment in a line: Time-dependent inhibition of CYP1A2 in human microsomes at 10 uM using phenacetin as substrate preincubated for 5 mins followed by NADPH addition measured 20 mins relative to control. Type of series: ADME. The conditions noted are these: microsomes, 20 min, 10 µM.

The target of series [10] is T7, CYP2C19 (Homo sapiens, UniProt P33261). The experiment in a line: (§7) Inhibition of CYP2C19 in human microsomes at 10 uM using mephenytoin as substrate preincubated for 5 mins followed by NADPH addition measured 20 mins relative to control. Type of series: ADME. The conditions noted are these: human microsomes, probe mephenytoin, read-out: TDI. In short, it runs like this: as §3

In series [11] the target is T8, Cytochrome P450 2C19 (Homo sapiens, UniProt P33261). The experiment in a line: (§8) […] of CYP2C19 in human microsomes at 10 uM using mephenytoin as substrate preincubated for 5 mins followed by NADPH addition measured 20 mins relative to control. The series is classed as ADME. The conditions noted are these: microsomes, 20 min, 10 µM.
The target of another series is PDE2A1 (Homo sapiens, UniProt O00408). The experiment in a line: Inhibition of recombinant human N-terminal FLAG-tagged PDE2A1 (2 to 941 residues) expressed in baculovirus infected Sf9 cells at 1 uM using fluorescein-labeled cAMP as substrate preincubated for 15 mins followed by substrate addition measured after 30 mins by IMAP fluorescence polarization assay relative to control. The conditions noted are these: probe fluorescein-labeled cAMP. In short, it runs like this:
as §1

The test system of series [12] is Rattus norvegicus. Briefly: Antipsychotic activity in Sprague-Dawley rat assessed as inhibition of PCP-induced hyperlocomotion at 10 mg/kg, po pretreated for 30 mins followed by PCP addition measured after 5 mins for 1.5 hrs by open field test. Type of series: functional, organism-based. The method, boiled down:
(§9)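 Male SD rats (200-250 g), acclimated at least 1 week. Drug was given p.o. in sterile saline with 0.5% Tween 80 and 0.2% CMC-sodium, 30 min before PCP 5 mg/kg i.p. Rats were placed in a 40×40×45 cm open-field arena 5 min after PCP and video-tracked for 90 min. Read-out was total distance travelled, reported as mean ± SEM.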

The subject of series [13] is Rattus norvegicus. Briefly: Antipsychotic activity in Sprague-Dawley rat assessed as inhibition of PCP-induced hyperlocomotion at 50 mg/kg, po pretreated for 30 mins followed by PCP addition measured after 5 mins for 1.5 hrs by open field test. The series is classed as functional, organism-based. In short, it runs like this: as §9
Series [14] deals with Rattus norvegicus. Briefly: Antipsychotic activity in Sprague-Dawley rat assessed as inhibition of PCP-induced prepulse inhibition deficit at 10 mg/kg, po pretreated for 30 mins followed by PCP addition measured after 5 mins to 10 mins. The series is classed as functional, organism-based. The method, boiled down: (§10)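 Male SD rats (200-250 g) were dosed p.o. in saline with 0.5% Tween 80 and 0.2% CMC-sodium, 30 min before PCP 5 mg/kg i.p. Acoustic startle PPI was tested in startle chambers 5-10 min after PCP. Startle magnitude was the mean of pulse-alone trials. n = 11-16 per group; mean ± SEM; ANOVA with post hoc tests.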

The test system of series [15] is Rattus norvegicus. The experiment in a line: Antipsychotic activity in Sprague-Dawley rat assessed as inhibition of PCP-induced prepulse inhibition deficit at 50 mg/kg, po pretreated for 30 mins followed by PCP addition measured after 5 mins to 10 mins. The series is classed as functional, organism-based. The method, boiled down:
as §10

Another series addresses Cytochrome P450 3A4 (Homo sapiens, UniProt P08684). The description is as §4. Type of series: ADME. The following applies: microsomes, 20 min, 10 µM.
The next series deals with Cytochrome P450 2C9 (Homo sapiens, UniProt P11712). The series is described as §6. Type of series: ADME. The conditions noted are these: microsomes, 20 min, 10 µM.
Series [16] deals with T8, Cytochrome P450 2C19. The description is as §7. The series is classed as ADME. The following applies: microsomes, 20 min, 10 µM. In short, it runs like this:
as §3

Series [17] addresses T3, CYP2D6. Described as §5. The series is classed as ADME. The conditions noted are these: human microsomes, probe dextromethorphan, read-out: TDI.
The target of series [18] is T7, CYP2C19. The series is described as §8. The following applies: human microsomes, probe mephenytoin, read-out: TDI. Type of series: ADME.

T3 sequence (P10635 whole entry): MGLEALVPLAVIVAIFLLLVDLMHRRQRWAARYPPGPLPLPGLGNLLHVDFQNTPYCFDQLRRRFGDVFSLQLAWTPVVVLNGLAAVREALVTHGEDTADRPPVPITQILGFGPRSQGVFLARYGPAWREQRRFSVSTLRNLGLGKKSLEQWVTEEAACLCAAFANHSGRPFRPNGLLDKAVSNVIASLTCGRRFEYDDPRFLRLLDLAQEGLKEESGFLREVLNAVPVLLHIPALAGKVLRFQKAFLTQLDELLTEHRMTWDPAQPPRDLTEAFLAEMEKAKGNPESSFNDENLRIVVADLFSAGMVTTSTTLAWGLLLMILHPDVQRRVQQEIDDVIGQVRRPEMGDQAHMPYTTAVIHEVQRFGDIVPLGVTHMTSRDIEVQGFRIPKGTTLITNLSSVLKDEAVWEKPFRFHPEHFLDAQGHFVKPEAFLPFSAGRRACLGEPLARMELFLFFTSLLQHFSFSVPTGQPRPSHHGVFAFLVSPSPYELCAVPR
T4 sequence (P11712 whole entry): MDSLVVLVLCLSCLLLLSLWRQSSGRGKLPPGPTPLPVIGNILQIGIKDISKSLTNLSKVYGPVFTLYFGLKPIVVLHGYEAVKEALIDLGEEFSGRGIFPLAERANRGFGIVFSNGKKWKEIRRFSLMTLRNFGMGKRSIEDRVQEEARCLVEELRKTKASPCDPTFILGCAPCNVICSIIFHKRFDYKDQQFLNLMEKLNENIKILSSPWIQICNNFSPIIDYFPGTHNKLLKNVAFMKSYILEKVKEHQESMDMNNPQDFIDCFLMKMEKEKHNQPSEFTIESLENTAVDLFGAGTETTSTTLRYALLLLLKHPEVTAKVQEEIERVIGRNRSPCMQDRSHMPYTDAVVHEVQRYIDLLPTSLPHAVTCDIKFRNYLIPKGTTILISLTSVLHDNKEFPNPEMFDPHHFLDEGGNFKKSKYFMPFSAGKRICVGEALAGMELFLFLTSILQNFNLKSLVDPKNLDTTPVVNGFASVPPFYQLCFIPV
T7 sequence (P33261 whole entry): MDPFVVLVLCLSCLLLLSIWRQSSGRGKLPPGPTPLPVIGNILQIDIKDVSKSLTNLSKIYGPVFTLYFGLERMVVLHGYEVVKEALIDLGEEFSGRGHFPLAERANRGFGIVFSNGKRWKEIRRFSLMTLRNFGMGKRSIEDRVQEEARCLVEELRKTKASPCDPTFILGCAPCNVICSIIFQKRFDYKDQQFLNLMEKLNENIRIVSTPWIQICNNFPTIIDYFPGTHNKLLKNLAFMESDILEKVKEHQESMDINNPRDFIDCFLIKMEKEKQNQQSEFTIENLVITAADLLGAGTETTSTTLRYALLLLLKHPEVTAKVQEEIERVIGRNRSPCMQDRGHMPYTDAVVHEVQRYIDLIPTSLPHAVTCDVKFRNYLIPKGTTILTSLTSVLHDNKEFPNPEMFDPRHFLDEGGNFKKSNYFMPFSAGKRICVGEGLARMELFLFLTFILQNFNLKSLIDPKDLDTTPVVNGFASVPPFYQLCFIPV
T8 sequence (P33261 whole entry, the tested form may be a part): as the sequence (P33261 whole entry) above
T1 sequence (Q9Y233 whole entry, the tested form may be a part): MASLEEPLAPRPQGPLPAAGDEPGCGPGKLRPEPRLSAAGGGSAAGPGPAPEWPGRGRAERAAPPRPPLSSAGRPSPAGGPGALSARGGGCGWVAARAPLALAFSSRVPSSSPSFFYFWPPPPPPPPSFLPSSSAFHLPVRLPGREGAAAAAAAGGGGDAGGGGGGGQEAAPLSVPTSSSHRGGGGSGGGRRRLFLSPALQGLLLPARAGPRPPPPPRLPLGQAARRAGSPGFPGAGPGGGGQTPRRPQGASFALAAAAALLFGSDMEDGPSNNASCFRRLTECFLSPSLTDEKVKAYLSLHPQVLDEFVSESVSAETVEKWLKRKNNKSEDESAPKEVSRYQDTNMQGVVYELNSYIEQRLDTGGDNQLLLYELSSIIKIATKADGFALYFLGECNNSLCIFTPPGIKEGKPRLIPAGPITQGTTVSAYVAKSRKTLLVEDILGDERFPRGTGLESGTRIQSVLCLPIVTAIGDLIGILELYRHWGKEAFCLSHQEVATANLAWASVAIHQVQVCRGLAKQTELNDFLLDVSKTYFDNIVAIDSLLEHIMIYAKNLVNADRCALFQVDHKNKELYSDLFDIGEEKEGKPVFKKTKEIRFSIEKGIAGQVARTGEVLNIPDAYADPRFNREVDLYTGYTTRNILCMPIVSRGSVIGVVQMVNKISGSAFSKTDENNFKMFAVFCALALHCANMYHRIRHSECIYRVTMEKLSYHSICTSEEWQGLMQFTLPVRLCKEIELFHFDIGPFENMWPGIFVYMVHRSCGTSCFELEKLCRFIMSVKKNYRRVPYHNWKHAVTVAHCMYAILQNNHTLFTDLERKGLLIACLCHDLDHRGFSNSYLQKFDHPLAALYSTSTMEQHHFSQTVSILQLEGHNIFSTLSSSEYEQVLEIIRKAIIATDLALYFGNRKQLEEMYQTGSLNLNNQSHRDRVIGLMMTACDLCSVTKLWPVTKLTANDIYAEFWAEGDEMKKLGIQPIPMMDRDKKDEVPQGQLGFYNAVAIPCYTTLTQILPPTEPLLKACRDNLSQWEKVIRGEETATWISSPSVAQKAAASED
T2 sequence (P08684 whole entry): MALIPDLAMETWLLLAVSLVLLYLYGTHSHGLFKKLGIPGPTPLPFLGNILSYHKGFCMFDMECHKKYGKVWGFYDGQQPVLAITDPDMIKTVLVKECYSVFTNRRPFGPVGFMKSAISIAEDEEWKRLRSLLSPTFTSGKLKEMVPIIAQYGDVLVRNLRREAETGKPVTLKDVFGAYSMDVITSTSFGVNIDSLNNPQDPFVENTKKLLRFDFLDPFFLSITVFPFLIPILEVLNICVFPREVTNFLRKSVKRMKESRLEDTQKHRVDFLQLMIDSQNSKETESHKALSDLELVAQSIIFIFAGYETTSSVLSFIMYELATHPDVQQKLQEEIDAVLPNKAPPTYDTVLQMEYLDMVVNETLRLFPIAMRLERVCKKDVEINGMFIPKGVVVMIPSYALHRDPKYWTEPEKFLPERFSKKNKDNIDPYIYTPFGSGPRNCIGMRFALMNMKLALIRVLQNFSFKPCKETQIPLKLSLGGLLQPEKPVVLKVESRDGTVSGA
Cytochrome P450 2D6, sequence (P10635 whole entry): as the sequence (P10635 whole entry) above
PDE2A1, sequence (O00408 whole entry, the tested form may be a part): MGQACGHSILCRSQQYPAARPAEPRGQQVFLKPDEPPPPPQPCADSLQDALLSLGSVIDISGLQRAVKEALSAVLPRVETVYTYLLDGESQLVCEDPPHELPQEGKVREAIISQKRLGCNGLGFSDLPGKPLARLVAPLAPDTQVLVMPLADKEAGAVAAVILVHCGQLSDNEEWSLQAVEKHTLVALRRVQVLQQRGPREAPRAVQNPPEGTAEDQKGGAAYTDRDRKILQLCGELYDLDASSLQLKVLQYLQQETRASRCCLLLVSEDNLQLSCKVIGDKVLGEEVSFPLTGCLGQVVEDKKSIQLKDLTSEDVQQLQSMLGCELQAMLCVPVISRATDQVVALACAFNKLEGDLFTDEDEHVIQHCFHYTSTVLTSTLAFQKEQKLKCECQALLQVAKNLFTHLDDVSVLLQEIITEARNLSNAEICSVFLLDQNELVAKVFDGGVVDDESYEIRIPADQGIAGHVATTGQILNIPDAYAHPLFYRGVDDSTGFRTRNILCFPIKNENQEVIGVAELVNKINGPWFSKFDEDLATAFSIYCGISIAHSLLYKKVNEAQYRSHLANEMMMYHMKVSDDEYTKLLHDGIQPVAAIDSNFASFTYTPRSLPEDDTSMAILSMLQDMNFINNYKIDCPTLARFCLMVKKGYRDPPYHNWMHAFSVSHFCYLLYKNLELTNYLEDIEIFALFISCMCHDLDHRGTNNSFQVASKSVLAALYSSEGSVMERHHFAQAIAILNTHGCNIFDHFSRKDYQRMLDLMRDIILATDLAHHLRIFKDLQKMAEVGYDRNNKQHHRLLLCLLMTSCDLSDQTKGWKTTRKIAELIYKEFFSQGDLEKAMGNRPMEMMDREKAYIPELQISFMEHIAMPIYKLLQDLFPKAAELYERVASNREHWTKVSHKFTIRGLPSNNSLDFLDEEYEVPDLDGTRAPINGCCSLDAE
Cytochrome P450 3A4, sequence (P08684 whole entry): as the sequence (P08684 whole entry) above
Cytochrome P450 2C9, sequence (P11712 whole entry): as the sequence (P11712 whole entry) above

Regarding `Cc1nc2c(N3CCOCC3)ncnc2n1Cc1ccc(-c2ccccc2Cl)cc1`, the inhibition in series [1] was 98%. Further, the IC50 in series [2] is 0.038 µM. Besides, the figures for the half-life at 1 µM in series [3] and in series [4] were 43.3 min and 17.8 min, respectively. For the same compound, the inhibition at 20 min, 10 µM was 9% at CYP3A4 [5]; 50% on CYP3A4 [6]; 22% on CYP2D6 [7]; 52% at CYP2C9 [8]; 10% on CYP2C9 [9]; 15% at CYP1A2. Moreover, the inhibition at 20 min, 10 µM at CYP2C19 [10] was 65%. In addition, the TDI result on Cytochrome P450 2D6, on Cytochrome P450 1A2 and at Cytochrome P450 2C19 [11] was “Not Active” in each case. Besides, on PDE2A1, the inhibition at 0.5 h, 1 µM came out at 29%. Further, the inhibition entry in the series on Rattus norvegicus [12] was “Active”. For the same compound, the inhibition result in the series with Rattus norvegicus [13], with Rattus norvegicus [14] and with Rattus norvegicus [15] was “inactive” in each case.

On to `COc1ccc(-c2ccc(CNc3c(C)nc4c(N5CCOCC5)nccn34)cc2)cc1OC`, for which the inhibition in series [1] is 92%. Moreover, the IC50 in series [2] came to 0.452 µM. Further, the half-life at 1 µM amounted to 18.2 min in series [3] and 12.8 min in series [4]. Also, the inhibition at 20 min, 10 µM at CYP3A4 [5] turned out to be 42%; on CYP2D6 [7], 24%; on CYP2C9 [8], 41%; on CYP1A2, 29%. In addition, the TDI result on Cytochrome P450 3A4, on Cytochrome P450 2D6, at Cytochrome P450 2C9, on Cytochrome P450 1A2, at Cytochrome P450 2C19 [16] and at Cytochrome P450 2C19 [11] was “Not Active” in each case. For the same compound, on PDE2A1, the inhibition at 0.5 h, 1 µM was 5%.

As for `Cc1nc2c(N3CCOCC3)ncnc2n1Cc1ccc(-c2cnn(C)c2)cc1`, the inhibition in series [1] was 96%. In [2], the IC50 is 0.068 µM. Further, the half-life at 1 µM in [3] is 231 min; in series [4], 99 min. The inhibition at 20 min, 10 µM at CYP3A4 [5] was found to be 40%; at CYP2D6 [7] it was 7%; at CYP2D6 [17], 20%; at CYP2C9 [8] it was 10%; on CYP2C9 [9], 40%; at CYP1A2 it was 21%. Also, the inhibition at 20 min, 10 µM on CYP2C19 [10] was found to be 22%; at CYP2C19 [18], 80%. Moreover, the TDI result at Cytochrome P450 3A4 and on Cytochrome P450 1A2 was “Not Active” in each case.
